The array DNA melting data of Ke et al. (doi:10.1101/2024.01.08.574731)

How the values were obtained:
[1] = melting temperature; fluorescence melt of hairpins on a sequencing array, two-state fit, raised by 9.35 °C to match UV melts; conditions: sodium 0.088 M
Outline: (§1)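 Folding enthalpy and melting temperature come from bootstrapped two-state fits to Cy3 fluorescence of library hairpins carrying annealed Cy3 and quencher oligos on a sequenced MiSeq flow cell. Imaging was done in 50 mM Na-HEPES pH 8.0, 25 mM NaCl, stepping by 2.5 °C up to 60 °C, and signals were normalised to pre-quench Cy3 and to control constructs. Results of four replicates were combined by inverse variance, and fitted temperatures were raised by 9.35 °C to match UV melts.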

[2] = folding enthalpy; higher = less favourable; fluorescence melt of hairpins on a sequencing array, two-state fit; conditions: sodium 0.088 M
Outline: as §1

| Sequence | Tm [1] [°C] | folding enthalpy [2] [kcal/mol] |
| --- | --- | --- |
| GGAAGCGAAAGCTCATCC ((((((....)))..))) | 29 | -10 |
| GGAGAGCGAAAGCTGTCC (((.(((....))).))) | 58.2 | -32.8 |
| GGAGTGTCGAAAGACTCC (((..(((....)))))) | 39.2 | -17.2 |
| GATCGGCTACCGATC ((((((...)))))) | 56 | -33.9 |
| GGGGAAGGAAACTTCCTC (.(((((....))))).) | 46.8 | -21.6 |
| GCTCCAGGAAACTGGAAC (.(((((....))))).) | 38.3 | -18.7 |
| GTTGACGAAAGTCGAAAC ((((((....)))..))) | 30.9 | -12 |
| GCGTACGAAAGTAGACGC ((((((....)))..))) | 51.8 | -25.3 |
| GCCATGAAAATGGC (((((....))))) | 60.6 | -28.1 |
| GAAGAACGAAAGTTTTC (((.(((....)))))) | 24.9 | -12.6 |
| GCTTGGGCGAAAGCCAGC (((..(((....)))))) | 48.6 | -12.9 |
| GATCTTTCTAAGATC ((((((...)))))) | 45.2 | -34.2 |
| GCATCTCCGAAAGGATGC (((..(((....)))))) | 46.1 | -28.6 |
| CGCAACGGAAACGTCGCG (((.(((....))).))) | 52.1 | -42.6 |
| GGTTAAACGAAAGTTACC (((..(((....)))))) | 32 | -14.3 |
| GCGGACCCGAAAGGGCGC (((..(((....)))))) | 59.5 | -18 |
| GAGTGCGAAAGCAACTC ((((((....))).))) | 59 | -18.8 |
| GATCCGCCACCGGATC ((((((....)))))) | 56.4 | -34.3 |
| GATCTCTCAAGAGATC ((((((....)))))) | 53.7 | -40.8 |
| GAGCCACCGAAAGGTCTC (((..(((....)))))) | 29.7 | -12.2 |
| GCGTCTTACGC ((((...)))) | 62.5 | -21.1 |
| GTTAACGAAAGTTGAAC ((((((....))).))) | 28.2 | -12.8 |
| GAGCGCGGAAACGCACTC (((.(((....))).))) | 59 | -24.2 |

| Sequence | Tm [1] [°C] | folding enthalpy [2] [kcal/mol] |
| --- | --- | --- |
| GTATGACGAAAGTCTAC (((.(((....)))))) | 39 | -16.9 |
| GTCCGGCGAAAGCCTGAC (((.(((....))).))) | 51.8 | -20.9 |
| GATCTTTAGAAAGATC ((((((....)))))) | 40.6 | -31.1 |
| GGAGATGGAAACACCTCC ((((.((....)).)))) | 39.7 | -29.7 |
| GTATCCGAAAGGAGTAC ((((((....))).))) | 35.5 | -19.1 |
| GCATCGCGAAAGCGTGC (((.(((....)))))) | 63.8 | -19.7 |
| GCAGTCGAAAGACATGC ((((((....))).))) | 51.5 | -24.1 |
| GATCTACACTAGATC ((((((...)))))) | 41.7 | -20.8 |
| GAGCAGCGAAAGCTCCTC (((.(((....))).))) | 37.5 | -15.2 |
| GCAATCGAAAGATATGC ((((((....))).))) | 36.3 | -21.1 |
| GATGCCGAAAGGCATATC ((((((....)))..))) | 55.7 | -11 |
| GTGGTGGGAAACCACCGC (.(((((....))))).) | 60.5 | -29.4 |
| GACGCCGAAAGGCGGTC ((((((....))).))) | 64.9 | -9.77 |
| GCGTCACCGAAAGGTCGC (((..(((....)))))) | 51.2 | -25.2 |
| GAGGAGGGAAACCTCCCC (.(((((....))))).) | 40.9 | -11.8 |
| GGTAGTCGAAAGACACC (((.(((....)))))) | 50.4 | -20.1 |
| GGCGGACGAAAGTCGGCC (((.(((....))).))) | 69.3 | -39.2 |
| GCCTTCACGAAAGTGGGC (((..(((....)))))) | 46.6 | -18.6 |
| GCGGACTCGAAAGAGCGC (((..(((....)))))) | 51 | -22.9 |
| GCTTATCGAAAGATTAGC (((.(((....))).))) | 44.8 | -35.9 |
| GACCACGGAAACGCGGTC ((((.((....)).)))) | 53.2 | -49 |
| GTCGTAGGAAACTACGAC (((((((....))))))) | 63.3 | -43.6 |
| GCGTAGCGAAAGCTCTGC ((..(((....)))..)) | 43.8 | -7.19 |

| Sequence | Tm [1] [°C] | folding enthalpy [2] [kcal/mol] |
| --- | --- | --- |
| GACGGAGGAAACTCCGTC (((((((....))))))) | 67.8 | -36.1 |
| GGTCACGAAAGTGCTACC ((((((....)))..))) | 36.3 | -15.6 |
| GGTTATGCGAAAGCAACC (((..(((....)))))) | 38.3 | -15.1 |
| GATCCTTCTCAGGATC ((((((....)))))) | 50.9 | -45 |
| GATCACTGGCGTGATC ((((((....)))))) | 55.2 | -41.4 |
| GCTAGCGGAAACGCTAAC (.(((((....))))).) | 40 | -12.7 |
| GATCGGCCACCCGATC ((((((....)))))) | 54.9 | -39.9 |
| GGCGAGGCGAAAGCCGCC (((..(((....)))))) | 66.9 | -17.3 |
| GGTCATGGAAACATGGCC ((.((((....)))).)) | 54.5 | -60.3 |
| GAGGACGCGAAAGCGCTC (((..(((....)))))) | 36.9 | -12.9 |
| GATCACGGTTGTGATC ((((((....)))))) | 61 | -31.2 |
| GATCGCTTGCGCGATC ((((((....)))))) | 67.1 | -30.3 |
| GGATACGAAAGTACCTCC ((((((....)))..))) | 40.1 | -20 |
| GCCGGCGAAAGCCACGGC ((((((....)))..))) | 63.4 | -21.5 |
| GGGGTGGGAAACTGCCCC ((((..(....)..)))) | 51.7 | -30.2 |
| GATCGTGGAAACACAATC (((.(((....))).))) | 34.3 | -17.6 |
| GCCGCGCGAAAGCCCAGC ((.(.((....)).).)) | 29.9 | -12.7 |
| GCGAGACTCGC ((((...)))) | 49 | -10.2 |
| GCGGAGGCCCGC ((((....)))) | 53.8 | -17.4 |
| GACTACGCGAAAGCGGTC (((..(((....)))))) | 38 | -15.1 |
| GCATGTGCGAAAGCATGC (((..(((....)))))) | 52.2 | -18.3 |
| GTGATCGAAAGATCTCAC ((((((....)))..))) | 39.1 | -11.4 |
| GGGCTCGAAAGAGGGCCC ((((((....)))..))) | 54.6 | -39.4 |
